The subject of one experiment is HeLa. As to the kind of experiment: Cytotoxicity against human HeLa cells assessed as growth inhibition after 48 hrs by MTT assay. Type of experiment: functional, cell-based. The method, boiled down: (§1)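 MTT proliferation assay: 2 × 10³ cells per well seeded, 24 h incubation, then treated with analogs dissolved in DMSO and diluted in medium at […] for 48 h. Medium then replaced with fresh medium carrying MTT (5 mg/mL stock in PBS). IC50 taken as concentration inhibiting proliferation of 50% cells; SD between batches.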
For orientation: Tetrazolium dyes change colour on reduction, which living cells bring about.

In a further experiment the test system is PC-3. The experiment is described as follows: Cytotoxicity against human PC3 cells assessed as growth inhibition after 48 hrs by MTT assay. Type of experiment: functional, cell-based. Conditions: PC-3, 48 h. In outline:
as §1

As usually defined, the IC50 is the concentration at which inhibition is half-maximal.

In the case of `CC(=O)OC/C=C/c1ccc(OCc2ccccc2)c(OC(C)=O)c1`, the half-inhibitory concentration (IC50) in the experiment with HeLa worked out at 42 µM; in the experiment with PC-3, 38 µM.
As to `C=CCOc1ccc(CC(COC(C)=O)OC(C)=O)cc1OC` (stereo not given), the IC50 with HeLa amounted to 96 µM.
Regarding `C=CC(O)c1ccc(OCc2ccccc2)c(O)c1` (stereo not given), in the experiment on HeLa, the half-maximal inhibitory concentration (IC50) is 76 µM.
In the case of `C=CCc1ccc(O)c(O)c1` [HYDROXYCHAVICOL], the concentration for half-maximal inhibition (IC50) in the experiment with HeLa amounted to 83 µM; in the experiment with PC-3 it was 55 µM.
On the same counts, the results for `CCC(OC(C)=O)c1ccc(O)c(OC(C)=O)c1` (stereo not given) are 40 µM and 48 µM.
Take `COc1cc(CC(COC(C)=O)OC(C)=O)ccc1O` (stereo not given): the half-maximal inhibitory concentration (IC50) with HeLa amounted to 60 µM.
In the case of `CC(=O)OCCCc1ccc(O)c(O)c1`, the 50% inhibitory concentration (IC50) was determined as 22 µM with HeLa and 83 µM with PC-3.
With `CCC(OC(C)=O)c1ccc(OC(C)=O)c(OC(C)=O)c1` (stereo not given), the IC50 turned out to be 53 µM in the experiment with HeLa and 42 µM in the experiment with PC-3.
Take `CC(=O)OC/C=C/c1ccc(OCc2ccccc2)c(O)c1`: the half-inhibitory concentration (IC50) came to 13 µM in the experiment on HeLa and 3.5 µM with PC-3.
